In ChEMBL document CHEMBL1135826, “Antimicrobial peptides: synthesis and antibacterial activity of linear and cyclic drosocin and apidaecin 1b analogues” (2002):
Where a SMILES comes first, the peptide text is derived from it.

Assays:
[1] = tested on: Escherichia coli; assay: Minimum inhibitory concentration (lowest peptide concentration) required to prevent visible bacterial growth after 18 hr of incubation at 37 C in Mueller-Hinton broth against Escherichia coli D21; type: functional
Method in brief: (§1)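 Broth microdilution susceptibility test per NCCLS guidelines, in Mueller–Hinton broth with about 1.5–2.0 × 10^5 CFU/mL inoculum. Plates were incubated 18 h at 37 °C. MIC was taken as the lowest peptide concentration with no visible growth. Strains were ATCC strains or clinical isolates; E. coli O18:K1:H7 Bort is an encapsulated isolate from neonatal spinal fluid, and the S. aureus isolate is MRSA.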

[2] = tested on: Escherichia coli; assay: Minimum inhibitory concentration (lowest peptide concentration) required to prevent visible bacterial growth after 18 hr of incubation at 37 C in Mueller-Hinton broth against Escherichia coli O18:K1:H7; type: functional; method in brief: as §1
[3] = tested on: Klebsiella pneumoniae; assay: Minimum inhibitory concentration (lowest peptide concentration) required to prevent visible bacterial growth after 18 hr of incubation at 37 C in Mueller-Hinton broth against Klebsiella pneumoniae 22; type: functional; method in brief: as §1
[4] = tested on: Escherichia coli; assay: Minimum inhibitory concentration (lowest peptide concentration) required to prevent visible bacterial growth after 18 hr of incubation at 37 C in Mueller-Hinton broth against Escherichia coli ML-35; type: functional; method in brief: as §1
[5] = tested on: Salmonella typhimurium; assay: Minimum inhibitory concentration (lowest peptide concentration) required to prevent visible bacterial growth after 18 hr of incubation at 37 C in Mueller-Hinton broth against Salmonella Typhimurium ATCC 14028; type: functional, Salmonella enterica subsp. enterica serovar Typhimurium; conditions: Salmonella enterica; method in brief: as §1
[6] = tested on: Staphylococcus aureus; assay: Minimum inhibitory concentration (lowest peptide concentration) required to prevent visible bacterial growth after 18 hr of incubation at 37 C in Mueller-Hinton broth against Staphylococcus aureus G; type: functional; method in brief: as §1
[7] = tested on: Escherichia coli; assay: Minimum inhibitory concentration (lowest peptide concentration) required to prevent visible bacterial growth after 18 hr of incubation at 37 C in Mueller-Hinton broth against Escherichia coli ATCC 25922; type: functional; conditions: ATCC 25922, 18 h; method in brief: as §1
[8] = tested on: Salmonella enteritidis; assay: Minimum inhibitory concentration (lowest peptide concentration) required to prevent visible bacterial growth after 18 hr of incubation at 37 C in Mueller-Hinton broth against Salmonella enteritidis D5; conditions: Salmonella enterica
[9] = tested on: Acinetobacter baumannii; assay: Minimum inhibitory concentration (lowest peptide concentration) required to prevent visible bacterial growth after 18 hr of incubation at 37 C in Mueller-Hinton broth against Acinetobacter baumannii 118A; type: functional; method in brief: as §1
[10] = tested on: Klebsiella pneumoniae; assay: Minimum inhibitory concentration (lowest peptide concentration) required to prevent visible bacterial growth after 18 hr of incubation at 37 C in Mueller-Hinton broth against Klebsiella pneumoniae 79; type: functional; method in brief: as §1
[11] = tested on: Pseudomonas aeruginosa; assay: Minimum inhibitory concentration (lowest peptide concentration) required to prevent visible bacterial growth after 18 hr of incubation at 37 C in Mueller-Hinton broth against Pseudomonas aeruginosa ATCC 27853; type: functional; conditions: ATCC 27853, 18 h; method in brief: as §1
[12] = tested on: Escherichia coli; assay: Minimum inhibitory concentration (lowest peptide concentration) required to prevent visible bacterial growth after 18 hr of incubation at 37 C in Mueller-Hinton broth against Escherichia coli D22; type: functional; method in brief: as §1
[13] = tested on: Salmonella enteritidis; assay: Minimum inhibitory concentration (lowest peptide concentration) required to prevent visible bacterial growth after 18 h of incubation at 37 C in Mueller-Hinton broth against […]; type: functional, Salmonella enterica subsp. enterica serovar Enteritidis; conditions: Salmonella enterica; method in brief: as §1
[14] = tested on: Staphylococcus epidermidis; assay: Minimum inhibitory concentration (lowest peptide concentration) required to prevent visible bacterial growth after 18 hr of incubation at 37 C in Mueller-Hinton broth against Staphylococcus epidermidis 4; type: functional; method in brief: as §1

Measured: MIC

CC[C@H](C)[C@@H]1NC(=O)[C@@H]2CCCN2C(=O)[C@H](CCCNC(=N)N)NC(=O)[C@@H]2CCCN2C(=O)[C@H](Cc2cnc[nH]2)NC(=O)[C@H](CO)NC(=O)[C@H]([C@@H](C)O)NC(=O)[C@@H]2CCCN2C(=O)[C@H](CCCNC(=N)N)NC(=O)[C@@H]2CCCN2C(=O)[C@H](CO)NC(=O)[C@H](Cc2ccc(O)cc2)NC(=O)[C@@H]2CCCN2C(=O)[C@H](CCCNC(=N)N)NC(=O)[C@@H]2CCCN2C(=O)[C@H](CCCCN)NC(=O)CNC(=O)[C@H](C(C)C)NC(=O)[C@H](CCCNC(=N)N)NC(=O)[C@H]([C@@H](C)CC)NC(=O)[C@@H]2CCCN2C(=O)[C@H](CCCNC(=N)N)NC(=O)[C@@H]2CCCN2C(=O)[C@H](Cc2cnc[nH]2)NC(=O)[C@H](CO)NC(=O)[C@H]([C@@H](C)O)NC(=O)[C@@H]2CCCN2C(=O)[C@H](CCCNC(=N)N)NC(=O)[C@@H]2CCCN2C(=O)[C@H](CO)NC(=O)[C@H](Cc2ccc(O)cc2)NC(=O)[C@@H]2CCCN2C(=O)[C@H](CCCNC(=N)N)NC(=O)[C@@H]2CCCN2C(=O)[C@H](CCCCN)NC(=O)CNC(=O)[C@H](C(C)C)NC(=O)[C@H](CCCNC(=N)N)NC1=O (HELM PEPTIDE1{G.K.P.R.P.Y.S.P.R.P.T.S.H.P.R.P.I.R.V.G.K.P.R.P.Y.S.P.R.P.T.S.H.P.R.P.I.R.V}$PEPTIDE1,PEPTIDE1,1:R1-38:R2$$$V2.0)
> 64 µM: all assays above
